Results: ChEMBL document CHEMBL3097989, “Antimicrobial activity of de novo designed cationic peptides against multi-resistant clinical isolates” (Eur J Med Chem, 2014)
Where a SMILES comes first, the peptide text is derived from it.

How the values were obtained:
[1] = test system: Klebsiella pneumoniae; experiment: Antibacterial activity against Klebsiella pneumoniae M9170 clinical isolate expressing blaOXA-GIII gene by microdilution test; type: functional
Procedure, shortened: (§1)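 MIC by standard broth microdilution following CLSI recommendations, in Mueller Hinton broth supplemented with Ca²⁺ (20-25mg/L) and Mg²⁺ (10-12.5mg/L); peptides tested against a panel of multi-resistant clinical isolates plus ATCC reference strains.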

[2] = test system: Klebsiella pneumoniae; experiment: Antibacterial activity against Klebsiella pneumoniae M9140 clinical isolate expressing blaCIT gene by microdilution test; type: functional; procedure, shortened: as §1
[3] = test system: Klebsiella pneumoniae; experiment: Antibacterial activity against Klebsiella pneumoniae PFAV3 by microdilution test; type: functional; procedure, shortened: as §1
[4] = test system: Acinetobacter sp.; experiment: Antibacterial activity against Acinetobacter sp. M7978 clinical isolate expressing blaIMP-1 gene by microdilution test; type: functional; procedure, shortened: as §1
[5] = test system: Acinetobacter sp.; experiment: Antibacterial activity against Acinetobacter sp. M5949 clinical isolate expressing blaOXA-23 and blaOXA-GVI gene by microdilution test; type: functional; procedure, shortened: as §1
[6] = test system: Acinetobacter sp.; experiment: Antibacterial activity against Acinetobacter sp. PFAV1 clinical isolate expressing blaOXA-51, blaOXA-58 and blaPER gene by microdilution test; type: functional; procedure, shortened: as §1
[7] = test system: Acinetobacter sp.; experiment: Antibacterial activity against Acinetobacter sp. M5282 clinical isolate expressing blaOXA-51 gene by microdilution test; type: functional; procedure, shortened: as §1
[8] = test system: Acinetobacter sp.; experiment: Antibacterial activity against Acinetobacter sp. M9665 clinical isolate expressing blaOXA-51 gene by microdilution test; type: functional; procedure, shortened: as §1
[9] = test system: Pseudomonas aeruginosa; experiment: Antibacterial activity against Pseudomonas aeruginosa M7525 clinical isolate expressing blaSPM gene by microdilution test; type: functional
Procedure, shortened: (§2)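 MIC by standard broth microdilution following CLSI recommendations, in Mueller Hinton broth supplemented with Ca²⁺ (20-25 mg/L) and Mg²⁺ (10-12.5 mg/L); ATCC reference strains included in the panel.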

[10] = test system: Pseudomonas aeruginosa; experiment: Antibacterial activity against Pseudomonas aeruginosa M5200 clinical isolate expressing blaVIM and blaGES-1 gene by microdilution test; type: functional; procedure, shortened: as §2
[11] = test system: Pseudomonas aeruginosa; experiment: Antibacterial activity against Pseudomonas aeruginosa M5109 clinical isolate expressing blaVIM and blaGES-1 gene by microdilution test; type: functional; procedure, shortened: as §2
[12] = test system: Pseudomonas aeruginosa; experiment: Antibacterial activity against Pseudomonas aeruginosa M7728 clinical isolate expressing blaIMP gene by microdilution test; type: functional; procedure, shortened: as §2
[13] = test system: Pseudomonas aeruginosa; experiment: Antibacterial activity against Pseudomonas aeruginosa M7723 clinical isolate expressing blaKPC-2 gene by microdilution test; type: functional; procedure, shortened: as §2
[14] = test system: Pseudomonas aeruginosa; experiment: Antibacterial activity against Pseudomonas aeruginosa M13513 clinical isolate expressing blaKPC-2 gene by microdilution test; type: functional; procedure, shortened: as §1
[15] = test system: Pseudomonas aeruginosa; experiment: Antibacterial activity against Pseudomonas aeruginosa M7907 clinical isolate expressing blaPER gene by microdilution test; type: functional; procedure, shortened: as §2
[16] = test system: Pseudomonas aeruginosa; experiment: Antibacterial activity against Pseudomonas aeruginosa ATCC 27853 by microdilution test; type: functional; procedure, shortened: as §1
[17] = Toxicity in human RBC assessed as hemolytic activity relative to control; type: cell-based, Erythrocyte; conditions: red blood cells (RBC), read-out: Activity
Procedure, shortened: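 Heparinized human whole blood diluted 3x in PBS and centrifuged 10 min at 1500 rpm, repeated three times. Cells resuspended to 10% (v/v), then diluted to about 0.5% (v/v). Peptides added at various concentrations for 30 min at 37 °C. Supernatant absorbance read at 550 nm. Lysis calculated against buffer (0%) and water (100%). Readings taken in triplicate and averaged.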

[18] = test system: Enterococcus faecium; experiment: Antibacterial activity against Enterococcus faecium M2664 clinical isolate expressing vanA gene by microdilution test; type: functional; procedure, shortened: as §1
[19] = test system: Enterococcus faecium; experiment: Antibacterial activity against Enterococcus faecium M2481 clinical isolate expressing vanB gene by microdilution test; type: functional; procedure, shortened: as §1
[20] = test system: Enterococcus faecium; experiment: Antibacterial activity against Enterococcus faecium M2619 clinical isolate expressing vanB gene by microdilution test; type: functional; procedure, shortened: as §1
[21] = test system: Enterococcus faecium; experiment: Antibacterial activity against Enterococcus faecium PZAP95 by microdilution test; type: functional; procedure, shortened: as §1
[22] = test system: Enterococcus faecalis; experiment: Antibacterial activity against Enterococcus faecalis M6983 clinical isolate expressing vanA gene by microdilution test; type: functional; procedure, shortened: as §1
[23] = test system: Enterococcus faecalis; experiment: Antibacterial activity against Enterococcus faecalis M4449 clinical isolate expressing vanA gene by microdilution test; type: functional; procedure, shortened: as §1
[24] = test system: Enterococcus faecalis; experiment: Antibacterial activity against Enterococcus faecalis ATCC 51299 clinical isolate expressing vanB gene by microdilution test; type: functional; procedure, shortened: as §1
[25] = test system: Staphylococcus hominis; experiment: Antibacterial activity against Staphylococcus hominis M2967 clinical isolate expressing mecA gene by microdilution test; type: functional; procedure, shortened: as §2
[26] = test system: Staphylococcus hominis; experiment: Antibacterial activity against Staphylococcus hominis M2973 clinical isolate expressing mecA gene by microdilution test; type: functional; procedure, shortened: as §2
[27] = test system: Staphylococcus haemolyticus; experiment: Antibacterial activity against Staphylococcus haemolyticus M3014 by microdilution test; type: functional; procedure, shortened: as §2
[28] = test system: Staphylococcus saprophyticus; experiment: Antibacterial activity against Staphylococcus saprophyticus M2981 clinical isolate expressing mecA gene by microdilution test; type: functional; procedure, shortened: as §2
[29] = test system: Staphylococcus epidermidis; experiment: Antibacterial activity against Staphylococcus epidermidis M2921 clinical isolate expressing mecA gene by microdilution test; type: functional; procedure, shortened: as §2
[30] = test system: Staphylococcus epidermidis; experiment: Antibacterial activity against Staphylococcus epidermidis M2919 clinical isolate expressing mecA gene by microdilution test; type: functional; procedure, shortened: as §2
[31] = test system: Staphylococcus aureus; experiment: Antibacterial activity against Staphylococcus aureus M6784 clinical isolate expressing mecA gene by microdilution test; type: functional; procedure, shortened: as §2
[32] = test system: Staphylococcus aureus; experiment: Antibacterial activity against Staphylococcus aureus M4046 clinical isolate expressing mecA gene by microdilution test; type: functional; procedure, shortened: as §2
[33] = test system: Staphylococcus aureus; experiment: Antibacterial activity against Staphylococcus aureus M2832 clinical isolate expressing mecA gene by microdilution test; type: functional; procedure, shortened: as §2
[34] = test system: Staphylococcus aureus; experiment: Antibacterial activity against Staphylococcus aureus M6794 clinical isolate expressing mecA gene by microdilution test; type: functional; procedure, shortened: as §2
[35] = test system: Staphylococcus aureus; experiment: Antibacterial activity against Staphylococcus aureus M6276 clinical isolate expressing ermA and lnuA gene by microdilution test; type: functional; procedure, shortened: as §2
[36] = test system: Staphylococcus aureus; experiment: Antibacterial activity against Staphylococcus aureus P204 clinical isolate expressing ermA gene by microdilution test; type: functional; procedure, shortened: as §2
[37] = test system: Staphylococcus aureus; experiment: Antibacterial activity against Staphylococcus aureus P28 clinical isolate expressing ermA gene by microdilution test; type: functional; procedure, shortened: as §2
[38] = test system: Staphylococcus aureus; experiment: Antibacterial activity against Staphylococcus aureus ATCC 29213 by microdilution test; type: functional; procedure, shortened: as §2
[39] = test system: Escherichia coli; experiment: Antibacterial activity against Escherichia coli M5306 clinical isolate expressing blaPER-2, blaCTX-M-2 and blaTEM-1 gene by microdilution test; type: functional; procedure, shortened: as §1
[40] = test system: Escherichia coli; experiment: Antibacterial activity against Escherichia coli PLCA1 clinical isolate expressing blaCTX-M-2 and blaTEM-1 gene by microdilution test; type: functional; procedure, shortened: as §1
[41] = test system: Escherichia coli; experiment: Antibacterial activity against Escherichia coli PABC11 clinical isolate expressing blaCTX-M-2 gene by microdilution test; type: functional; procedure, shortened: as §1
[42] = test system: Escherichia coli; experiment: Antibacterial activity against Escherichia coli PCOS15 clinical isolate expressing blaPER-2 and blaTEM-1 gene by microdilution test; type: functional; procedure, shortened: as §1
[43] = test system: Escherichia coli; experiment: Antibacterial activity against Escherichia coli M7859 clinical isolate expressing blaCIT gene by microdilution test; type: functional; procedure, shortened: as §1
[44] = test system: Klebsiella pneumoniae; experiment: Antibacterial activity against Klebsiella pneumoniae M9885 clinical isolate expressing blaKPC-2 gene by microdilution test; type: functional; procedure, shortened: as §1
[45] = test system: Klebsiella pneumoniae; experiment: Antibacterial activity against Klebsiella pneumoniae M13540 clinical isolate expressing blaKPC-2 gene by microdilution test; type: functional; procedure, shortened: as §1
[46] = test system: Klebsiella pneumoniae; experiment: Antibacterial activity against Klebsiella pneumoniae M7647 clinical isolate expressing blaVIM, blaCTX-M-2, blaTEM-1 and blaSHV-1 gene by microdilution test; type: functional; procedure, shortened: as §1
[47] = test system: Klebsiella pneumoniae; experiment: Antibacterial activity against Klebsiella pneumoniae M1803 clinical isolate expressing blaPER-2, blaCTX-M-2, blaTEM-1, blaSHV and blaOXA-9 gene by microdilution test; type: functional; procedure, shortened: as §1
[48] = test system: Klebsiella pneumoniae; experiment: Antibacterial activity against Klebsiella pneumoniae M9310 clinical isolate expressing blaCTX-M-2, blaTEM-1 and blaSHV-1 gene by microdilution test; type: functional; procedure, shortened: as §1

- MIC90 [1]: 128 µg/mL
- MIC90 [2]: 64 µg/mL
- MIC90 [3]: 128 µg/mL
- MIC90 [4]: 16 µg/mL
- MIC90 [5]: 32 µg/mL
- MIC90 [6]: 16 µg/mL
- MIC90 [7]: 8 µg/mL
- MIC90 [8]: 4 µg/mL
- MIC90 [9]: 512 µg/mL
- MIC90 [10]: 512 µg/mL
- MIC90 [11]: 256 µg/mL
- MIC90 [12]: 512 µg/mL
- MIC90 [13]: 256 µg/mL
- MIC90 [14]: 256 µg/mL
- MIC90 [15]: 128 µg/mL
- MIC90 [16]: 256 µg/mL
- MIC90 [18]: 8 µg/mL
- MIC90 [19]: 16 µg/mL
- MIC90 [20]: 16 µg/mL
- MIC90 [21]: 16 µg/mL
- MIC90 [22]: 128 µg/mL
- MIC90 [23]: 128 µg/mL
- MIC90 [24]: 256 µg/mL
- MIC90 [25]: 4 µg/mL
- MIC90 [26]: 4 µg/mL
- MIC90 [28]: 8 µg/mL
- MIC90 [29]: 8 µg/mL
- MIC90 [30]: 8 µg/mL
- MIC90 [31]: 32 µg/mL
- MIC90 [32]: 32 µg/mL
- MIC90 [33]: 64 µg/mL
- MIC90 [34]: 64 µg/mL
- MIC90 [35]: 32 µg/mL
- MIC90 [36]: 64 µg/mL
- MIC90 [37]: 32 µg/mL
- MIC90 [38]: 32 µg/mL
- MIC90 [39]: 64 µg/mL
- MIC90 [40]: 64 µg/mL
- MIC90 [41]: 64 µg/mL
- MIC90 [42]: 64 µg/mL
- MIC90 [43]: 64 µg/mL
- MIC90 [44]: 256 µg/mL
- MIC90 [45]: 256 µg/mL
- MIC90 [46]: 1020 µg/mL
- MIC90 [47]: 1020 µg/mL
- MIC90 [48]: 64 µg/mL
Compound: CC[C@H](C)[C@H](N)C(=O)N[C@@H](CC(C)C)C(=O)N[C@@H](CCCNC(=N)N)C(=O)N[C@@H](Cc1c[nH]c2ccccc12)C(=O)N1CCC[C@H]1C(=O)N[C@@H](Cc1c[nH]c2ccccc12)C(=O)N[C@@H](Cc1c[nH]c2ccccc12)C(=O)N1CCC[C@H]1C(=O)N[C@@H](Cc1c[nH]c2ccccc12)C(=O)N[C@@H](CCCNC(=N)N)C(=O)N[C@@H](CCCNC(=N)N)C(=O)N[C@@H](CCCCN)C(N)=O.Cl.Cl.Cl.Cl.Cl [OMIGANAN PENTAHYDROCHLORIDE] (H-ILRWPWWPWRRK-NH2)
- hemolysis [17]: 10%
- MIC90 [27]: 4 µg/mL
